According to ChEMBL document CHEMBL1139922, “Discovery and structure-activity relationship studies of indole derivatives as liver X receptor (LXR) agonists” (Bioorg Med Chem Lett, 2007):

Legend:
[1] = test system: HepG2 (Homo sapiens); experiment: Ratio of induction of SREBP1c gene expression in HepG2 cells at 10 uM to control
[2] = test system: HepG2; experiment: Ratio of induction of lipogenesis in HepG2 cells at 10 uM to control after 24 hrs; type: functional, Homo sapiens
[3] = target: T1, Oxysterols receptor LXR-beta (Homo sapiens, UniProt P55055); experiment: Agonist activity at LXRbeta LBD by HTRF cofactor peptide recruitment assay; type: functional
T1 sequence (P55055 whole entry): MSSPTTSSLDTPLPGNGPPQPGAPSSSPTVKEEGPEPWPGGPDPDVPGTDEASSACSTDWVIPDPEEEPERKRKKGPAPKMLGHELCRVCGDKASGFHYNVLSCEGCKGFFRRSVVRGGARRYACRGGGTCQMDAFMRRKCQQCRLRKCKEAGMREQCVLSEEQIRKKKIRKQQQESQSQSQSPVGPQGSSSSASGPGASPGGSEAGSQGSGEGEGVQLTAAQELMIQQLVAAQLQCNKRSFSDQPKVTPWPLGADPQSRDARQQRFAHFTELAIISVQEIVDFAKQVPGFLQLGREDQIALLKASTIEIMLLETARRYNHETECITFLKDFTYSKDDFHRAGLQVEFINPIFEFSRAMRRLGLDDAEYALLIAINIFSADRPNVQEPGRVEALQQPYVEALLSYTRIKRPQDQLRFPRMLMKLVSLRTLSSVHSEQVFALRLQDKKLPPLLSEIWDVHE

[4] = test system: THP-1; experiment: Induction of cholesterol efflux in THP1 cells after 18 hrs; type: functional, cell-based; details: Homo sapiens, THP-1, 18 h
[5] = test system: THP-1; experiment: Ratio of induction of cholesterol efflux in THP1 cells at 10 uM to control after 18 hrs; type: functional, Homo sapiens
[6] = target: T1, Oxysterols receptor LXR-beta; experiment: Activation of LXRbeta co-transfected in COS7 cells with RXRalpha by reporter transactivation assay; type: functional, cell-based, COS-7
Method in brief: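 Cells exposed to vehicle or compound for 16 h; LXR reporter activation read as luciferase activity in cell lysate. EC50 derived from means of quadruplicate samples, single experiment.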

[7] = target: T2, Oxysterols receptor LXR-alpha (Homo sapiens, UniProt Q13133); experiment: Agonist activity at LXRalpha LBD by HTRF cofactor peptide recruitment assay; type: functional
T2 sequence (Q13133 whole entry): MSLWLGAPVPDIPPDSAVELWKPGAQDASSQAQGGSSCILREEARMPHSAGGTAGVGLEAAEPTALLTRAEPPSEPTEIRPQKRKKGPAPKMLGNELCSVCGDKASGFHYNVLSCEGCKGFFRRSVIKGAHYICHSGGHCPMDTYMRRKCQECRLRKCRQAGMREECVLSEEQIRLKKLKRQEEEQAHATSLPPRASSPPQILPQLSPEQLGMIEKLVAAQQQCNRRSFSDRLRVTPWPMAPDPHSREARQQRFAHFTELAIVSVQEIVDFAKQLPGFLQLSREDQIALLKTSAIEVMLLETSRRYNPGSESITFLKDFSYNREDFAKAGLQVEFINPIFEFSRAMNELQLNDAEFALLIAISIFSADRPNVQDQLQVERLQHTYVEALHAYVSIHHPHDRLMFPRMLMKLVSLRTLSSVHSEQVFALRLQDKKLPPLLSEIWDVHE

[8] = test system: THP-1; experiment: Ratio of induction of ABCA1 gene expression in THP1 cells at 10 uM to control; type: functional, Homo sapiens

EC50 [3] [nM]	Compound	other results
190	CC(C)(C)OC(=O)n1c(-c2ccc3c(c2)CC(NS(=O)(=O)c2ccccc2)C3)cc2ccccc21 (stereo unspecified)	Ratio [1]: 3.1; Ratio [2]: 3.1; EC50 [4]: 680 nM; Ratio [5]: 1.6; EC50 [6]: 65 nM; EC50 [7]: 1500 nM; Ratio [8]: 8.4
> 30000	CC(C)(C)OC(=O)n1c(-c2ccc3c(c2)CC(NS(=O)(=O)c2ccccc2)C3)cc2cc(O)ccc21 (stereo unspecified)	–
1500	CC(C)(C)OC(=O)n1c(-c2ccc3c(c2)CC(NS(=O)(=O)c2ccccc2)C3)cc2cc(F)ccc21 (stereo unspecified)	–
18000	Cc1ccc2c(c1)cc(-c1ccc3c(c1)CC(NS(=O)(=O)c1ccccc1)C3)n2C(=O)OC(C)(C)C (stereo unspecified)	–
670	CC(C)(C)OC(=O)n1c(-c2ccc3c(c2)CC(NS(=O)(=O)c2ccccc2)C3)cc2ccc(O)cc21 (stereo unspecified)	–
660	CC(C)(C)OC(=O)n1c(-c2ccc3c(c2)C[C@H](NS(=O)(=O)c2ccccc2)C3)cc2ccccc21	–
130	CC(C)(C)OC(=O)n1c(-c2ccc3c(c2)C[C@@H](NS(=O)(=O)c2ccccc2)C3)cc2ccccc21	–
> 30000	O=S(=O)(NC1Cc2ccc(-c3cc4ccccc4[nH]3)cc2C1)c1ccccc1 (stereo unspecified)	–
1600	CCOC(=O)n1c(-c2ccc3c(c2)CC(NS(=O)(=O)c2ccccc2)C3)cc2ccccc21 (stereo unspecified)	–
1300	CC(C)CCOC(=O)n1c(-c2ccc3c(c2)CC(NS(=O)(=O)c2ccccc2)C3)cc2ccccc21 (stereo unspecified)	–
> 30000	CCCCC(C)COC(=O)n1c(-c2ccc3c(c2)CC(NS(=O)(=O)c2ccccc2)C3)cc2ccccc21 (stereo unspecified)	–
> 30000	O=S(=O)(NC1Cc2ccc(-c3cc4ccccc4n3S(=O)(=O)c3ccccc3)cc2C1)c1ccccc1 (stereo unspecified)	–
900	O=C(C1CCCC1)n1c(-c2ccc3c(c2)CC(NS(=O)(=O)c2ccccc2)C3)cc2ccccc21 (stereo unspecified)	–
> 30000	CC(C)(C)CC(=O)n1c(-c2ccc3c(c2)CC(NS(=O)(=O)c2ccccc2)C3)cc2ccccc21 (stereo unspecified)	–
> 30000	Cn1c(-c2ccc3c(c2)CC(NS(=O)(=O)c2ccccc2)C3)cc2ccccc21 (stereo unspecified)	–
> 30000	CC(C)(C)OC(=O)Cn1c(-c2ccc3c(c2)CC(NS(=O)(=O)c2ccccc2)C3)cc2ccccc21 (stereo unspecified)	–
> 30000	O=S(=O)(NC1Cc2ccc(-c3cc4ccccc4n3CCCOCc3ccccc3)cc2C1)c1ccccc1 (stereo unspecified)	–
> 10000	O=S(=O)(NC1Cc2ccc(-c3cc4ccccc4n3CCc3ccccc3)cc2C1)c1ccccc1 (stereo unspecified)	–
2100	CC(C)(C)OC(=O)n1c(-c2ccc3c(c2)CC(NS(=O)(=O)c2ccc(-c4ccccc4)cc2)C3)cc2ccccc21 (stereo unspecified)	–
1160	CC(C)(C)OC(=O)n1c(-c2ccc3c(c2)CC(NS(=O)(=O)c2ccc(Cl)cc2)C3)cc2ccccc21 (stereo unspecified)	–
430	Cc1ccc(S(=O)(=O)NC2Cc3ccc(-c4cc5ccccc5n4C(=O)OC(C)(C)C)cc3C2)cc1 (stereo unspecified)	–

EC50 [3] [nM]	Compound	other results
730	CC(C)(C)OC(=O)n1c(-c2ccc3c(c2)CC(NS(=O)(=O)c2ccc(C(F)(F)F)cc2)C3)cc2ccccc21 (stereo unspecified)	–
1330	Cc1cccc(S(=O)(=O)NC2Cc3ccc(-c4cc5ccccc5n4C(=O)OC(C)(C)C)cc3C2)c1 (stereo unspecified)	–
960	COc1cccc(S(=O)(=O)NC2Cc3ccc(-c4cc5ccccc5n4C(=O)OC(C)(C)C)cc3C2)c1 (stereo unspecified)	–
460	CC(C)(C)OC(=O)n1c(-c2ccc3c(c2)CC(NS(=O)(=O)c2cccc(C#N)c2)C3)cc2ccccc21 (stereo unspecified)	–
600	COC(=O)c1ccccc1S(=O)(=O)NC1Cc2ccc(-c3cc4ccccc4n3C(=O)OC(C)(C)C)cc2C1 (stereo unspecified)	–
3350	CC(C)(C)OC(=O)n1c(-c2ccc3c(c2)CC(NS(=O)(=O)c2ccccc2C(=O)O)C3)cc2ccccc21 (stereo unspecified)	–
> 30000	CC(C)(C)OC(=O)n1c(-c2ccc3c(c2)CC(NS(=O)(=O)c2ccccc2)C3)cc2cc(OCc3ccccc3)ccc21 (stereo unspecified)	–
600	COc1ccccc1S(=O)(=O)NC1Cc2ccc(-c3cc4ccccc4n3C(=O)OC(C)(C)C)cc2C1 (stereo unspecified)	–
800	CC(C)(C)OC(=O)n1c(-c2ccc3c(c2)CC(NS(=O)(=O)c2ccccc2C(F)(F)F)C3)cc2ccccc21 (stereo unspecified)	–
760	CC(C)(C)OC(=O)n1c(-c2ccc3c(c2)CC(NS(=O)(=O)c2ccccc2Cl)C3)cc2ccccc21 (stereo unspecified)	–
190	CC(C)(C)OC(=O)n1c(-c2ccc3c(c2)CC(NC(=O)c2ccccc2)C3)cc2ccccc21 (stereo unspecified)	–
470	COc1ccccc1C(=O)NC1Cc2ccc(-c3cc4ccccc4n3C(=O)OC(C)(C)C)cc2C1 (stereo unspecified)	–
530	CC(C)(C)OC(=O)n1c(-c2ccc3c(c2)CC(NC(=O)c2ccccc2O)C3)cc2ccccc21 (stereo unspecified)	–
520	CC(C)(C)OC(=O)n1c(-c2ccc3c(c2)CC(NS(=O)(=O)Cc2ccccc2)C3)cc2ccccc21 (stereo unspecified)	–
1500	CC(C)(C)OC(=O)n1c(-c2ccc3c(c2)CC(NC(=O)Nc2ccccc2)C3)cc2ccccc21 (stereo unspecified)	–
400	CCS(=O)(=O)NC1Cc2ccc(-c3cc4ccccc4n3C(=O)OC(C)(C)C)cc2C1 (stereo unspecified)	–
1400	CC(C)(C)COC(=O)n1c(-c2ccc3c(c2)CC(NS(=O)(=O)c2ccccc2)C3)cc2ccccc21 (stereo unspecified)	–
60	CC(C)(C)OC(=O)n1c(-c2ccc3c(c2)CC(NS(=O)(=O)c2ccccc2C#N)C3)cc2ccccc21 (stereo unspecified)	–
100	CC(C)(C)OC(=O)n1c(-c2ccc3c(c2)CC(NS(=O)(=O)c2ccccc2F)C3)cc2ccccc21 (stereo unspecified)	–
1160	O=C(CC1CC1)n1c(-c2ccc3c(c2)CC(NS(=O)(=O)c2ccccc2)C3)cc2ccccc21 (stereo unspecified)	–
> 30000	CC(C)(C)OC(=O)n1c(-c2ccc3c(c2)CC(NS(=O)(=O)c2ccccc2)C3)cc2c(OCc3ccccc3)cccc21 (stereo unspecified)	–

EC50 [3] [nM]	Compound	other results
170	CC(C)(C)OC(=O)n1c(-c2ccc3c(c2)CC(NC(=O)c2ccccc2F)C3)cc2ccccc21 (stereo unspecified)	–
> 30000	CC(C)(C)OC(=O)n1c(-c2ccc3c(c2)CC(NS(=O)(=O)c2ccccc2)C3)cc2c(O)cccc21 (stereo unspecified)	–
26000	CC(C)(C)OC(=O)n1c(-c2ccc3c(c2)CC(NS(=O)(=O)c2ccccc2)C3)cc2cc(C#N)ccc21 (stereo unspecified)	–
1810	CC(C)(C)OC(=O)n1c(-c2ccc3c(c2)CC(NS(=O)(=O)c2cccc(Cl)c2)C3)cc2ccccc21 (stereo unspecified)	–
200	Cc1ccccc1S(=O)(=O)NC1Cc2ccc(-c3cc4ccccc4n3C(=O)OC(C)(C)C)cc2C1 (stereo unspecified)	–
2100	CCCCCC(=O)n1c(-c2ccc3c(c2)CC(NS(=O)(=O)c2ccccc2)C3)cc2ccccc21 (stereo unspecified)	–
> 30000	O=S(=O)(NC1Cc2ccc(-c3cc4ccccc4n3Cc3ccccc3)cc2C1)c1ccccc1 (stereo unspecified)	–
670	CC(C)(C)OC(=O)n1c(-c2ccc3c(c2)CC(NS(=O)(=O)c2ccc(-c4ccon4)s2)C3)cc2ccccc21 (stereo unspecified)	Ratio [1]: 2.1; Ratio [2]: 1.2; EC50 [4]: 590 nM; Ratio [5]: 1.7; EC50 [6]: 336 nM; EC50 [7]: > 30000 nM; Ratio [8]: 7.5
300	Cc1ccc2cc(-c3ccc4c(c3)CC(NS(=O)(=O)c3ccccc3)C4)n(C(=O)OC(C)(C)C)c2c1 (stereo unspecified)	–
> 30000	COC(=O)n1c(-c2ccc3c(c2)CC(NS(=O)(=O)c2ccccc2)C3)cc2ccccc21 (stereo unspecified)	–
> 30000	CC(C)(C)OC(=O)n1c(-c2ccc3c(c2)CC(NS(=O)(=O)c2ccccc2)C3)cc2ccc(OCc3ccccc3)cc21 (stereo unspecified)	–
28000	COc1ccc2c(c1)cc(-c1ccc3c(c1)CC(NS(=O)(=O)c1ccccc1)C3)n2C(=O)OC(C)(C)C (stereo unspecified)	–
1600	COc1ccc2cc(-c3ccc4c(c3)CC(NS(=O)(=O)c3ccccc3)C4)n(C(=O)OC(C)(C)C)c2c1 (stereo unspecified)	–
650	CCc1ccc(S(=O)(=O)NC2Cc3ccc(-c4cc5ccccc5n4C(=O)OC(C)(C)C)cc3C2)cc1 (stereo unspecified)	–
130	Cc1noc(C)c1S(=O)(=O)NC1Cc2ccc(-c3cc4ccccc4n3C(=O)OC(C)(C)C)cc2C1 (stereo unspecified)	–
> 30000	COc1ccc(Cn2c(-c3ccc4c(c3)CC(NS(=O)(=O)c3ccccc3)C4)cc3ccccc32)cc1 (stereo unspecified)	–
210	CC(C)(C)OC(=O)n1c(-c2ccc3c(c2)CC(NS(C)(=O)=O)C3)cc2ccccc21 (stereo unspecified)	–
35	O=C(O)Cc1cccc(OCCCN(Cc2cccc(C(F)(F)F)c2Cl)CC(c2ccccc2)c2ccccc2)c1	Ratio [1]: 5.2; Ratio [2]: 2.7; EC50 [4]: 10 nM; Ratio [5]: 1.8; EC50 [7]: 367 nM; Ratio [8]: 10.7
–	O=S(=O)(c1ccccc1)N(CC(F)(F)F)c1ccc(C(O)(C(F)(F)F)C(F)(F)F)cc1 [T091317]	EC50 [4]: 33 nM
